Published values from different studies.
Lines come from different studies, so protocols differ.
Organism: Trypanosoma cruzi
Read-out: parasite growth

| SMILES | technique | cells | strain | time | notes | IC50 |
| --- | --- | --- | --- | --- | --- | --- |
| O=C(N[C@@H](Cc1ccccc1)C(=O)c1noc(-c2ccccc2)n1)[C@H](Cc1ccccc1)NC(=O)N1CCOCC1 |  |  | TULAHUEN |  | intracellular, amastigote | 27.7 µM |
| Cc1cc(NC(=O)Nc2ccc3c(c2)OC(F)(F)O3)cc(C(F)(F)F)n1 |  |  | TULAHUEN |  | intracellular, amastigote | 1.1 µM |
| c1ccc(CN2CCN(c3nc(-c4ccccn4)nc4ccccc34)CC2)cc1 | imaging | U2OS |  |  | intracellular, amastigote | 3 µM |
| O=C(Cn1ccnc1[N+](=O)[O-])NCc1ccccc1 |  | NIH3T3 | TULAHUEN | 96 h | intracellular, amastigote | 1.12 µM |
| O=C(Cn1ccnc1[N+](=O)[O-])NCc1ccccc1 |  |  |  |  | epimastigote | 23 µM |
| O=C(N[C@@H](Cc1ccccc1)C(=O)c1ncc(-c2ccccc2)s1)[C@H](Cc1ccccc1)NC(=O)N1CCOCC1 |  |  | TULAHUEN |  | intracellular, amastigote | 19.8 µM |
| O=C(Cn1ccnc1[N+](=O)[O-])NCc1ccccc1 |  | L929 | TULAHUEN | 7 days | intracellular, amastigote | 3.84 µM |
| CCCCCCCCCCCCCC#CC(=O)O |  | rat Myoblast |  |  | intracellular, amastigote | 80 µM |
| C[Si](C)(C)c1cc(C(=O)[C@H](Cc2ccccc2)NC(=O)[C@H](Cc2ccccc2)NC(=O)N2CCOCC2)no1 (mixture of isomers) |  |  | TULAHUEN |  | intracellular, amastigote | > 64 µM |
| CC1CS(=O)(=O)CCN1/N=C/c1ccc([N+](=O)[O-])o1 (stereo not shown) |  |  |  |  | epimastigote | 2.4 µM |
| COc1ccc(Nc2nc(-c3cccnc3)nc3ccccc23)cc1 | imaging | U2OS |  |  | intracellular, amastigote | 6.33 µM |
| CCCCCCCCCCCCCC#CC(=O)O |  | rat Myoblast | TULAHUEN |  | intracellular, amastigote | 20.2 µg/mL |
| Cn1ccnc1-c1nc(N2CCCCC2)c2ccccc2n1 | imaging | U2OS |  |  | intracellular, amastigote | 3.89 µM |
| O=C(N[C@@H](Cc1ccccc1)C(=O)c1ncc(-c2ccccc2)o1)[C@H](Cc1ccccc1)NC(=O)N1CCOCC1 |  |  | TULAHUEN |  | intracellular, amastigote | 29.1 µM |
| c1ccc(C2CCN(c3nc(-c4cnn5c4CCCC5)nc4ccccc34)C2)nc1 (stereo not shown) | imaging | U2OS |  |  | intracellular, amastigote | 4.31 µM |
| O=C(Nc1ccnc(C(F)(F)F)c1)Nc1cccc2c1OC(F)(F)O2 |  |  | TULAHUEN |  | intracellular, amastigote | 2.9 µM |
